pPAFAH FP inh: inhibitors of human plasma PAF acetylhydrolase (pPAFAH). AID 463082. recombinant pPAFAH, FP-rhodamine probe fluorescence polarization. Q13093. 330,000 tested, 1.5% active. inhibition, % at 3.39 µM;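 active = inhibition above the mean inhibition across the screen plus 3 SD, cut at about 25% in these data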;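 also: inhibitors block binding of the rhodamine activity-based probe so polarization drops; 0% = enzyme with DMSO and 100% = wells lacking pPAFAH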
RBBP9 inhibitor: blocks human serine hydrolase RBBP9 | O75884 | recombinant RBBP9, FP-Rh probe fluorescence polarization | inhibition, % at 7.94 µM | 220,000 tested, 0.2% active;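 active = inhibition above the campaign mean of all tested compounds plus 3 SD, cut at about 14% in these data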;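 also: plate controls were DMSO wells with RBBP9 for no effect and wells lacking RBBP9 protein for full effect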
Target sequence (O75884 whole entry, looked up): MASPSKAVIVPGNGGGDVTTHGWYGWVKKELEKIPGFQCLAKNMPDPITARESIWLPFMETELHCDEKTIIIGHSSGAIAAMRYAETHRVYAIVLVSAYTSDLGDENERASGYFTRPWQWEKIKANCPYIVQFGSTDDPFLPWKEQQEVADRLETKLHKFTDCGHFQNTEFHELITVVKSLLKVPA
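Measured by: FP readout at 525/598 nm; material: recombinant human RBBP9; also added: Serine-hydrolase probe FP-Rh, 375 nM pre-mixing; medium: Tris buffer pH 8.0, NaCl, Pluronic; replication: one well per compound; doses: one concentration, 7.94 µM nominal, 0.794% DMSO; timing: preincubation 30 min plus labeling 45 min at 25 °C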
PAFAH1B3 FP inh: blocks human PAF acetylhydrolase 1B catalytic subunit 3. Q15102. recombinant PAFAH1B3, FP-rhodamine probe, fluorescence polarization. inhibition, % at 3.39 µM. 340,000 tested, 0.28% active. AID 492972;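 active = inhibition above the screen-wide average of all tested compounds plus 3 SD, cut at about 25% in these data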;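 also: 0% = enzyme with DMSO only and 100% = wells lacking PAFAH1B3 protein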
Target sequence (Q15102 whole entry, looked up): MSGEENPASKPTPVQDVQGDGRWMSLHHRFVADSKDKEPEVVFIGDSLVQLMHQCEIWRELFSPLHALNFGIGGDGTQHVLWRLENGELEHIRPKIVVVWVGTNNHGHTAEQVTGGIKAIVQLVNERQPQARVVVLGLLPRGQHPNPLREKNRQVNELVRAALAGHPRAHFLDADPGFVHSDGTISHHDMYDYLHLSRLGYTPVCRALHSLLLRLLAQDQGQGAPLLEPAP
PAFAH2 inh: PAFAH2 (human) inhibition | Q99487 | recombinant PAFAH2, FP-rhodamine activity probe, fluorescence polarization | inhibition, % at 3.39 µM | 340,000 tested, 0.99% active;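 active = inhibition above the mean over all tested compounds plus 3 SD, cut at about 30% in these data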;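 also: inhibitors block probe labeling of enzyme so polarization drops; 0% = enzyme with DMSO and 100% = wells lacking PAFAH2 protein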
PAFAH1B2 FP inh: PAFAH1B2 (human) inhibition | P68402 | 340,000 tested, 1.2% active | recombinant PAFAH1B2, FP-rhodamine activity probe, fluorescence polarization | inhibition, % at 3.39 µM;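 active = inhibition above the mean of all tested compounds plus 3 SD, cut at about 24% in these data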;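 also: 0% = enzyme with DMSO and 100% = wells lacking PAFAH1B2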
pPAFAH FP conf: pPAFAH (human) inhibition, confirmed; 2,300 tested, 72% active; AID 463230; inhibition, % at 3.39 µM; recombinant pPAFAH, FP-Rh probe fluorescence polarization; shares compounds with pPAFAH FP inh;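 active = mean inhibition of the triplicate above the hit cutoff set for the earlier primary screen, cut at about 25% in these data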;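 also: 0% = enzyme with DMSO and 100% = wells lacking pPAFAH enzyme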
Active calls of the source: *; / = no result shown. Compounds with a hit are over-represented: about 2.7% of the library has one in this group of screens.

SMILES	pPAFAH FP inh	RBBP9 inhibitor	PAFAH1B3 FP inh	PAFAH2 inh	PAFAH1B2 FP inh	pPAFAH FP conf
Cc1ccc(S(=O)(=O)N[C@H](C(=O)OCC(=O)N2N=C(c3ccc(Cl)cc3)CC2c2ccco2)C(C)C)cc1 (stereo not given in full)	40*	-1	0	1	-8	9
O=C(CCNS(=O)(=O)c1ccccc1Cl)OCc1nnc(-c2ccccc2Cl)o1	12	/	4	2	0	/
Cc1ccccc1N/N=C/c1sc(=O)n(Cc2cccc(C(=O)O)c2)c1Cl	35*	6	10	10	9	25*
CC(C)Cc1nnc(NC(=O)C2CCN(C(=O)c3ccc(F)cc3)CC2)s1	9	/	8	-5	4	/
Cc1cccc(-n2cc(-c3ccccc3)c3c(NN4CCOCC4)ncnc32)c1	75*	-6	-3	-1	0	12
COc1ccccc1C(=O)OCC(=O)NC(=O)NC1CCCC1	0	/	4	10	5	/
COc1ccccc1/C=C/c1ccc2cccc(O)c2n1	42*	/	9	6	-3	24
CCn1c(SCC(=O)Nc2ccc3c(c2)c2ccccc2n3CC)nnc1-c1ccco1	56*	-8	2	22	4	42*
CN(C)CC1C2CCC(C2)C1O (stereo not given)	/	/	12	-4	4	/
CCCCOc1cc(NCc2ccccc2)c2ncn(C(C)C)c2c1	36*	/	12	12	7	39*
O=C(NNC1=NS(=O)(=O)c2ccccc21)c1ccccc1Cl	1	-2	-2	-8	1	/
CCc1cc(=O)oc2cc(C)c(CN3CCCCC3)c(O)c12	47*	-7	4	5	0	9
COc1cc(/C=N/NC(=O)C(Cc2c[nH]c3ccccc23)NC(=O)OCc2ccccc2)cc([N+](=O)[O-])c1O (stereo not given)	46*	-4	14	26	43*	52*
O=C(COC(=O)C1CCN(/C=C/C(=O)C(F)(F)F)CC1)Nc1cccc(F)c1	3	-4	12	0	1	/
Cc1cc(C)nc(SCc2nnc(SCC(=O)N3CCCc4ccccc43)o2)n1	6	0	7	8	1	/
Cc1ccc(N2C(=O)c3ccccc3C2C(=O)c2ccc(O)cc2O)cc1 (stereo not given)	47*	6	9	9	0	5
C[C@H](CO)N1C[C@H](C)[C@@H](CN(C)C(=O)Nc2ccc(C(F)(F)F)cc2)Oc2ccc(NS(=O)(=O)c3ccc(F)cc3)cc2C1=O	61*	/	9	9	11	59*
CCOC(=O)C1CCN(c2c(NCCN(CC)c3ccccc3)c(=O)c2=O)CC1	15	3	-4	1	1	/
CS(=O)(=O)c1ccc(C(=O)OCC(=O)Nc2cccnc2Cl)cc1[N+](=O)[O-]	-1	/	4	12	-5	/
Nc1ccc(C(=O)N2CCN(S(=O)(=O)c3ccc(Cl)s3)CC2)cc1[N+](=O)[O-]	3	/	3	3	8	/
Cc1ccc(NC(=O)CN(C)S(=O)(=O)c2cccc3nsnc23)cc1	2	8	7	-3	8	/
O=C(N[C@H]1C/C=C\C[C@@H](CC(=O)N(CCO)Cc2ccccc2)C(=O)NC[C@H](c2ccccc2)OC1=O)OCC1c2ccccc2-c2ccccc21	6	/	-16	-10	5	/
CC(C)(C)S(=O)(=O)/C(C#N)=N/Nc1ccc(Cl)cc1	35*	-10	10	2	6	37*
CCCc1cc(=O)oc2cc(OCc3ccc(C(=O)O)cc3)ccc12	1	/	11	6	1	/
O=C(NCc1ccccn1)c1cc2ccccn2n1	-4	-9	2	0	0	/
SMILES	pPAFAH FP inh	RBBP9 inhibitor	PAFAH1B3 FP inh	PAFAH2 inh	PAFAH1B2 FP inh	pPAFAH FP conf
CCOC(=O)C[C@H]1c2cc(F)ccc2S(=O)(=O)N1Cc1ccc(OC)cc1	2	/	-4	7	-1	/
CCCCOC(=O)N1CCOCCOCCN(C(=O)OCCCC)CCOCCOCC1	35*	0	5	2	4	26*
CCN(CC)C(=O)[C@H]1C[C@H](CC(=O)NC/C=C(\C)CCC=C(C)C)C(=O)N2CCc3c([nH]c4cc(CCC(=O)N(C)C)ccc34)[C@]12C	63*	/	6	-3	2	50*
CNc1ccccc(-c2ccc3cc4c(cc3n2)OCO4)c1=O	84*	-6	2	4	-3	0
COc1cc(NC(=O)CN2c3cccc4cccc(c34)S2(=O)=O)cc(OC)c1OC	5	1	-2	3	-4	/
CCOC(=O)c1c(-c2ccccc2)csc1NC(=O)/C(C#N)=C/c1ccc(O)c(OC)c1	40*	-2	21	14	8	22
N=C1/C(=C\c2ccc(OC(=O)c3ccccc3Cl)cc2)C(=O)N=C2SC(N3CCOCC3)=NN12	36*	/	16	8	5	33*
CCOCCCNC(=O)c1ccc(N2CC3CC(C2)c2cccc(=O)n2C3)c(NC(=O)Nc2cccc(OC)c2)c1 (stereo not given)	66*	/	4	16	-1	66*
Cc1ccc(NS(=O)(=O)c2ccc(-c3cnc(C4CC4)o3)cc2)c(C)c1	53*	/	14	4	2	46*
CC(NC(=O)c1cc(-c2cccnc2)nc2ccc(Br)cc12)C1CCCO1 (stereo not given)	0	/	-2	6	-4	/
Cc1ccc2c(CC(=O)NCc3ccc4c(c3)OCO4)coc2c1	-3	-4	-3	6	15	/
Cc1onc(-c2c(F)cccc2Cl)c1C(=O)OCC(=O)NCc1ccccc1	10	/	6	6	7	/
O=C(CC1S/C(=N\S(=O)(=O)c2ccccc2)N(c2ccccc2)C1=O)Nc1ccc(F)cc1 (stereo not given)	0	-7	0	-1	7	/
CCOc1cc(C(=O)N[C@@H](C)C(=O)N2CCC3(CC2)NCCc2[nH]cnc23)cc(OCC)c1OCC	-4	/	5	-7	4	/
C/C(=N\NC(=O)c1ccc([N+](=O)[O-])cc1Cl)c1ccccc1	3	-11	5	8	6	/
CC(=O)N1CCN(C(=O)c2cc(=O)c3ccccc3o2)CC1	6	/	0	7	-4	/
COc1ccc(NS(=O)(=O)c2cccc(C(=O)NNC(=O)CNC(=O)c3ccccc3Cl)c2)cc1	/	/	4	-7	-4	/
COc1cc(C2N(C)CCC3(OCCO3)C2(C)C)cc(OC)c1OC (stereo not given)	1	-4	4	3	3	/
Nc1ncnc2c1c(-c1ccc(Oc3ccccc3)cc1)cn2C1CCCC1	39*	/	4	-3	-7	38*
Cn1c(=O)c(Nc2ccc(O)cc2)c2c3c(cccc31)C(=O)c1ccccc1-2	41*	7	22	15	10	40*
CCOc1cc(CNCCO)cc(Br)c1OCc1ccc(Cl)cc1Cl	42*	-10	0	-3	4	30*
CCOC(=O)C1(Cc2ccccc2)CCN(Cc2cccc3nccnc23)CC1	1	-5	2	1	-2	/
CCn1c(NC(=O)c2cccc(Cn3cc(Cl)cn3)c2)nc2ccccc21	65*	-8	4	0	3	65*
Cc1cc(C(=O)CCl)c(C)n1CCc1ccccc1	54*	5	/	/	/	4
COc1ccc(O)c(C(=O)c2coc(=N)c(C(=O)Nc3ccc(SC(F)F)cc3)c2)c1	6	-10	10	0	3	/
O=C(c1ccccc1)c1ccc(OC(=O)N2CCOCC2)cc1	52*	-4	5	35*	5	53*
